# According to ChEMBL document CHEMBL4184322, “Coupling of an Acyl Migration Prodrug Strategy with Bio-activation To Improve Oral Delivery of the HIV-1 Protease Inhibitor Atazanavir” (J Med Chem, 2018):
# Key:
# Rattus norvegicus [1] = experiment: Trough concentration in Sprague-Dawley rat assessed as atazanavir at 3 mg/kg, po equiv of atazanavir at 24 hrs by UPLC/MS/MS method; format: ADME, organism-based; conditions: in vivo; for concentration: read-out: Cmin
# Rattus norvegicus [2] = experiment: Oral bioavailability in Sprague-Dawley rat assessed as atazanavir at 3 mg/kg equiv of atazanavir after 0.25 to 24 hrs by UPLC/MS/MS method; format: ADME, organism-based; conditions: in vivo
# Rattus norvegicus [3] = experiment: Cmax in Sprague-Dawley rat assessed as atazanavir at 3 mg/kg, po equiv of atazanavir after 0.25 to 24 hrs by UPLC/MS/MS method; format: ADME, organism-based; design: dose 3 mg/kg, route oral; conditions: in vivo
# [4] = Efflux ratio of apparent permeability across basolateral to apical over apical to basolateral side in human Caco2 cells; format: ADME, cell-based; conditions: Caco-2
# [5] = Apparent permeability across basolateral to apical side in human Caco2 cells; format: ADME, cell-based; conditions: Caco-2
# [6] = Apparent permeability across apical to basolateral side in human Caco2 cells; format: ADME, cell-based; conditions: Caco-2
# [7] = Half life of the compound in phosphate buffer at pH 6.5 at 37 degC after 24 hrs by UPLC method; format: physicochemical
# [8] = Half life in rat whole blood at 1 uM after 5 to 90 mins by UPLC-MS/MS method; format: ADME, tissue-based
# Rattus norvegicus [9] = experiment: Oral bioavailability in Sprague-Dawley rat assessed as atazanavir at 3 mg/kg equiv of atazanavir after 0.25 to 24 hrs by UPLC/MS/MS method relative to atazanavir; format: ADME, organism-based; conditions: in vivo
# [10] = Half life of the compound in acetate buffer at pH 4 at 37 degC after 24 hrs by UPLC method; format: physicochemical
# Rattus norvegicus [11] = experiment: Ratio of AUClast in Sprague-Dawley rat at 3 mg/kg, po equiv of atazanavir to AUC in Sprague-Dawley rat assessed as atazanavir at 3 mg/kg, po equiv of atazanavir; format: ADME, organism-based; conditions: in vivo
# Rattus norvegicus [12] = experiment: Tmax in Sprague-Dawley rat assessed as atazanavir at 3 mg/kg, po equiv of atazanavir after 0.25 to 24 hrs by UPLC/MS/MS method; format: ADME, organism-based; conditions: in vivo
# [13] = Solubility of the compound in phosphate buffer at pH 6.5 at 25 degC by UPLC method; format: physicochemical
# [14] = Solubility of the compound in acetate buffer at pH 4 at 25 degC by UPLC method; format: physicochemical
# [15] = Half life in rat hepatocytes at 1 uM after 5 to 120 mins by UPLC-MS/MS method; format: ADME, cell-based, Hepatocyte
# Rattus norvegicus [16] = experiment: AUClast in Sprague-Dawley rat assessed as atazanavir at 3 mg/kg, po equiv of atazanavir after 0.25 to 24 hrs by UPLC/MS/MS method; format: ADME, organism-based; design: time upper 24 hr, dose 3 mg/kg, time lower 0.25 hr, route oral; conditions: in vivo
# [17] = Half life of the compound in 0.1 N aqueous HCl at pH 1 at 37 degC after 24 hrs by UPLC method; format: physicochemical
# [18] = Solubility of the compound in 0.1 N aqueous HCl at pH 1 at 25 degC by UPLC method; format: physicochemical
# Rattus norvegicus [19] = experiment: AUC (0 to 24 hrs) in pentagastrin treated Sprague-Dawley rat assessed as atazanavir at 10 mg/kg, po equiv of atazanavir by UPLC/MS/MS method; format: ADME, organism-based; design: dose 10 mg/kg, time < 24 hr, route oral; conditions: in vivo
# Outline: (§1)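 Rat gastric pH model. Gastric pH was modulated by pretreatment with either pentagastrin or famotidine. Dosing was oral as a suspension in 0.5% methyl cellulose / 99.5% water, with parent AUC0–24 h determined in each arm.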
# Rattus norvegicus [20] = experiment: Trough concentration in Sprague-Dawley rat assessed as (2S,3S)-3-Amino-1-(2-((S)-2-((methoxycarbonyl)amino)-3,3-dimethylbutanoyl)-1-(4-(pyridin-2-yl)benzyl)hydrazinyl)4-phenylbutan-2-yl (S)-2-((Methoxycarbonyl)amino)-3,3-dimethylbutanoate Dihydrochloride at 3 mg/kg, po equiv of atazanavir at 24 hrs by UPLC/MS/MS method; format: ADME, organism-based; conditions: in vivo, read-out: Cmin
# Rattus norvegicus [21] = experiment: Tmax in Sprague-Dawley rat assessed as (2S,3S)-3-Amino-1-(2-((S)-2-((methoxycarbonyl)amino)-3,3-dimethylbutanoyl)-1-(4-(pyridin-2-yl)benzyl)hydrazinyl)4-phenylbutan-2-yl (S)-2-((Methoxycarbonyl)amino)-3,3-dimethylbutanoate Dihydrochloride at 3 mg/kg, po equiv of atazanavir after 0.25 to 24 hrs by UPLC/MS/MS method; format: ADME, organism-based; conditions: in vivo
# Rattus norvegicus [22] = experiment: Cmax in Sprague-Dawley rat assessed as (2S,3S)-3-Amino-1-(2-((S)-2-((methoxycarbonyl)amino)-3,3-dimethylbutanoyl)-1-(4-(pyridin-2-yl)benzyl)hydrazinyl)4-phenylbutan-2-yl (S)-2-((Methoxycarbonyl)amino)-3,3-dimethylbutanoate Dihydrochloride at 3 mg/kg, po equiv of atazanavir after 0.25 to 24 hrs by UPLC/MS/MS method; format: ADME, organism-based; design: dose 3 mg/kg, route oral; conditions: in vivo
# Rattus norvegicus [23] = experiment: AUC (0 to 24 hrs) in Sprague-Dawley rat assessed as atazanavir at 10 mg/kg, po equiv of atazanavir by UPLC/MS/MS method; format: ADME, organism-based; design: time < 24 hr, dose 10 mg/kg, route oral; conditions: in vivo
# Rattus norvegicus [24] = experiment: AUC (0 to 24 hrs) in famotidine treated Sprague-Dawley rat assessed as atazanavir at 10 mg/kg, po equiv of atazanavir by UPLC/MS/MS method; format: ADME, organism-based; design: time < 24 hr, dose 10 mg/kg, route oral; conditions: in vivo; outline: as §1
# Rattus norvegicus [25] = experiment: AUClast in Sprague-Dawley rat assessed as (2S,3S)-3-Amino-1-(2-((S)-2-((methoxycarbonyl)amino)-3,3-dimethylbutanoyl)-1-(4-(pyridin-2-yl)benzyl)hydrazinyl)4-phenylbutan-2-yl (S)-2-((Methoxycarbonyl)amino)-3,3-dimethylbutanoate Dihydrochloride at 3 mg/kg, po equiv of atazanavir after 0.25 to 24 hrs by UPLC/MS/MS method; format: ADME, organism-based; design: time lower 0.25 hr, dose 3 mg/kg, time upper 24 hr, route oral; conditions: in vivo
# [26] = AUC (0 to 24 hrs) in pentagastrin treated Sprague-Dawley rat at 10 mg/kg, po by UPLC/MS/MS method; format: ADME, organism-based; design: dose 10 mg/kg, time < 24 hr, route oral; conditions: in vivo
# Outline: (§2)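 Rat gastric-pH model: gastric pH raised with famotidine or lowered with pentagastrin before oral dosing […] as a suspension in 0.5% methyl cellulose / 99.5% water; plasma atazanavir (parent) AUC0–24 h determined.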
# Rattus norvegicus [27] = experiment: Ratio of AUC in pentagastrin treated Sprague-Dawley rat at 10 mg/kg, po to AUC in famotidine treated Sprague-Dawley rat at 10 mg/kg, po; format: ADME, organism-based; conditions: in vivo
# Outline: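 Oral suspension in 0.5% methyl cellulose / 99.5% water, given to rats whose gastric pH was modulated by pretreatment with pentagastrin or famotidine.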
# Rattus norvegicus [28] = experiment: AUClast in Sprague-Dawley rat at 3 mg/kg, po after 0.25 to 24 hrs by UPLC/MS/MS method; format: ADME, organism-based; design: time 0.25-24 hr, dose 3 mg/kg, route oral; conditions: in vivo
# [29] = AUC (0 to 24 hrs) in famotidine treated Sprague-Dawley rat at 10 mg/kg, po by UPLC/MS/MS method; format: ADME, organism-based; design: dose 10 mg/kg, time < 24 hr, route oral; conditions: in vivo; outline: as §2
# [30] = Tmax in Sprague-Dawley rat at 3 mg/kg, po after 0.25 to 24 hrs by UPLC/MS/MS method; format: ADME, organism-based; conditions: in vivo
# Rattus norvegicus [31] = experiment: Cmax in Sprague-Dawley rat at 3 mg/kg, po after 0.25 to 24 hrs by UPLC/MS/MS method; format: ADME, organism-based; design: dose 3 mg/kg, route oral; conditions: in vivo
# [32] = Oral bioavailability in Sprague-Dawley rat at 3 mg/kg after 0.25 to 24 hrs by UPLC/MS/MS method; format: ADME, organism-based; conditions: in vivo
# [33] = Trough concentration in Sprague-Dawley rat at 3 mg/kg, po at 24 hrs by UPLC/MS/MS method; format: ADME, organism-based; conditions: in vivo, read-out: Cmin
# [34] = AUC (0 to 24 hrs) in Sprague-Dawley rat at 10 mg/kg, po by UPLC/MS/MS method; format: ADME, organism-based; design: dose 10 mg/kg, time < 24 hr, route oral; conditions: in vivo
Structure (SMILES),Cmax (Rattus norvegicus [3]) [nM],efflux ratio [4],Papp B→A [5] [×10⁻⁶ cm/s],Papp A→B [6] [×10⁻⁶ cm/s],concentration (Rattus norvegicus [1]) [nM],half-life [7] [h],half-life at 1 µM [8] [h],F (Rattus norvegicus [9]) [%],half-life [10] [h],Ratio AUC (Rattus norvegicus [11]),Tmax (Rattus norvegicus [12]) [h],solubility [13] [µg/mL],solubility [14] [µg/mL],half-life at 1 µM [15] [h],AUClast (Rattus norvegicus [16]) [µM·h],half-life [17] [h],solubility [18] [µg/mL],other results
COC(=O)N[C@H](C(=O)N[C@@H](Cc1ccccc1)[C@H](CN(Cc1ccc(-c2ccccn2)cc1)NC(=O)[C@@H](NC(=O)OC)C(C)(C)C)OC(=O)[C@@H](N)C(C)C)C(C)(C)C.Cl.Cl,10,,,,,,,,,,,,,,,,,Cmin (Rattus norvegicus [1]; BLD = below limit of detection): Bld; F (Rattus norvegicus [2]): 2.2%
COC(=O)N[C@H](C(=O)NN(Cc1ccc(-c2ccccn2)cc1)C[C@H](OC(=O)[C@@H](NC(=O)OC)C(C)(C)C)[C@H](Cc1ccccc1)NC(=O)OC(OC(=O)[C@H](N)C(C)C)C(C)C)C(C)(C)C.Cl.Cl (stereo partly drawn),37,> 5,7.3,< 1.5,0.3,215,> 2,8.7,> 500,50.5,2.3,27,> 1430,0.883,0.167,> 500,> 500,
COC(=O)N[C@H](C(=O)NN(Cc1ccc(-c2ccccn2)cc1)C[C@H](OC(=O)[C@@H](NC(=O)OC)C(C)(C)C)[C@H](Cc1ccccc1)NC(=O)OC(OC(=O)[C@@H](N)C(C)C)C(C)C)C(C)(C)C.Cl.Cl (stereo partly drawn),310,> 8,11.4,< 1.5,4.5,108,> 2,75.3,> 500,3.4,1.7,10,120,0.933,1.446,> 500,> 1100,AUC (Rattus norvegicus [19]): 1.332 µM·h; concentration (Rattus norvegicus [20]): 2 nM; Tmax (Rattus norvegicus [21]): 1.7 h; Cmax (Rattus norvegicus [22]): 124 nM; AUC (Rattus norvegicus [23]): 2.093 µM·h; AUC (Rattus norvegicus [24]): 1.275 µM·h; AUClast (Rattus norvegicus [25]): 0.579 µM·h
COC(=O)N[C@H](C(=O)N[C@@H](Cc1ccccc1)[C@@H](O)CN(Cc1ccc(-c2ccccn2)cc1)NC(=O)[C@@H](NC(=O)OC)C(C)(C)C)C(C)(C)C [ATAZANAVIR],,> 31,47,,,> 500,> 2,,> 500,,,< 1,< 1,0.467,,> 500,1690,AUC(0-t) at 24 h [26]: 2.46 µM·h; Ratio AUC (Rattus norvegicus [27]): 492; AUClast (Rattus norvegicus [28]): 0.384 µM·h; AUC(0-t) at 24 h [29]: 0.005 µM·h; Tmax [30]: 0.5 h; Cmax (Rattus norvegicus [31]): 266 nM; bioavailability [32]: 20%; concentration at 24 h [33]: 0.25 nM; AUC(0-t) at 24 h [34]: 0.24 µM·h
